Results on 1 compound are retold here after ChEMBL document CHEMBL3992509, “Discovery of a Highly Potent, Selective, and Metabolically Stable Inhibitor of Receptor-Interacting Protein 1 (RIP1) for the Treatment of Systemic Inflammatory Response Syndrome” (J Med Chem, 2017).

Activity calls are given as the source filed them. The calls are words filed in the database; no cut-off is given here.

Data set [1] can be described thus: Bioavailability in C57BL/6J mouse at 10 mg/kg, ip by LC-MS/MS analysis. It counts as ADME, organism-based. The conditions noted are these: in vivo. The method, boiled down: (§1)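 C57BL/6 mice (n = 3) dosed IV, IP or PO; blood sampled by eye puncture at various time points; plasma levels by LC-MS/MS; parameters from individual animal data by non-compartmental analysis.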

Data set [2] relates to Brain. Nature of the data set: Drug uptake in C57BL/6J mouse brain at 20 mg/kg, iv after 2 hrs by LC-MS/MS analysis. It counts as ADME, organism-based. The conditions noted are these: in vivo.
Data set [3] is described as follows: Oral bioavailability in C57BL/6J mouse at 10 mg/kg by LC-MS/MS analysis. It counts as ADME, organism-based. The conditions noted are these: in vivo. The method in brief: as §1
Data set [4] relates to Mus musculus. Nature of the data set: Protection against TNFalpha-induced mortality in C57BL/6J mouse assessed as survival rate at 3 mg/kg, ip pretreated for 17 mins followed by TNFalpha injection and subsequent compound treatment once in every 12 hrs measured every 30 mins up to 60 hrs post TNFalpha injection during compound dosing (reference value: 50%). It counts as functional.

The nature of data set [5]: Half life in mouse liver microsomes in presence of NADPH by LC-MS/MS analysis. In kind it is ADME, microsome.
Data set [6] concerns the target T1, Receptor-interacting serine/threonine-protein kinase 1 (Homo sapiens) (UniProt Q13546).
T1 sequence (whole entry): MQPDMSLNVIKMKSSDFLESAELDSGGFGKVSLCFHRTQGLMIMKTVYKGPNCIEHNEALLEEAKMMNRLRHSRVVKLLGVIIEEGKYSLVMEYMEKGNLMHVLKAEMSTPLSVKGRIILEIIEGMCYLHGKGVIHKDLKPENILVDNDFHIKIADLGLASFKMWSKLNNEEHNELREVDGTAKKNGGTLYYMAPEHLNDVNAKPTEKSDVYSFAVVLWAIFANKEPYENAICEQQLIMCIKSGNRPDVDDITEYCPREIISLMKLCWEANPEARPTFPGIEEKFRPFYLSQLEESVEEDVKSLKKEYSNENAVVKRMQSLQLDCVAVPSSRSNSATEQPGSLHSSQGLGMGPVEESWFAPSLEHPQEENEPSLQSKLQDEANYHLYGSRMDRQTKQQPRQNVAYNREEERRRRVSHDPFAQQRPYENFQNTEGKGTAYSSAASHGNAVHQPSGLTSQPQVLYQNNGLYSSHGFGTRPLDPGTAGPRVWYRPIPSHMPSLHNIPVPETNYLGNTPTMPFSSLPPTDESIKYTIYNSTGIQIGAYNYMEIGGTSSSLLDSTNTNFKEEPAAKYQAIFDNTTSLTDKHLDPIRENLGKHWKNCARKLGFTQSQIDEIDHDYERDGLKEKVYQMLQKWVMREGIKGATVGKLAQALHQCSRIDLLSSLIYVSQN
Nature of the data set: Inhibition of TNFalpha/z-VAD-FMK-induced RIP1 phosphorylation in human HT-29 cells by Western blot method. In kind it is cell-based.

Data set [7] concerns Mus musculus. Nature of the data set: Protection against TNFalpha-induced kidney damage in C57BL/6J mouse at 0.3 to 3 mg/kg, ip pretreated for 17 mins followed by TNFalpha injection and subsequent compound treatment once in every 12 hrs measured 24 hrs post TNFalpha injection by hematoxylin and eosin staining based assay. In kind it is functional, organism-based. The method in brief:
(§2)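 Mice given mTNFα IV; compound 0.3, 1, 3 mg/kg IP 17 min before and every 12 h. Killed 24 h post-TNFα. Organs fixed 24 h in 10% neutral buffered formalin, paraffin-embedded, 5-μm sections, H&E stained; ×200, at least three mice each.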

Data set [8] deals with T2, Cytochrome P450 1A2 (Homo sapiens, UniProt P05177).
T2 sequence (P05177 whole entry): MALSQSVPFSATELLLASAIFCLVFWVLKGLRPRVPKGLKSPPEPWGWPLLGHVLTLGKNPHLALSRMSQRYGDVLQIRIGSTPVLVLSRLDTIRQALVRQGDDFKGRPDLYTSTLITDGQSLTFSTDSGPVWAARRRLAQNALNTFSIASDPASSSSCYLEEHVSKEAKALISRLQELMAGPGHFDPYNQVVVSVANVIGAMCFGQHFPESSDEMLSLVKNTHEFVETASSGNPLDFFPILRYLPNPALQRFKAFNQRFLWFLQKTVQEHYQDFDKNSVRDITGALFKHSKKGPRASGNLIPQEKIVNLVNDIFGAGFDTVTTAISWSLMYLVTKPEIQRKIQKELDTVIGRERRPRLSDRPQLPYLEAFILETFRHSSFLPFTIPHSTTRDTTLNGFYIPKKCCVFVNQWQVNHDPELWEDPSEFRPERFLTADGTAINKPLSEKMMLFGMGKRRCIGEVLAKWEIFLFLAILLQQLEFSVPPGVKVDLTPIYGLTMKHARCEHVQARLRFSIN
Nature of the data set: Inhibition of CYP1A2 (unknown origin). In kind it is ADME.

Data set [9] has as its target Cytochrome P450 2D6 (Homo sapiens, UniProt P10635). Nature of the data set: Inhibition of CYP2D6 (unknown origin). In kind it is ADME.
The nature of data set [10]: Half life in human liver microsomes in presence of NADPH by LC-MS/MS analysis. It counts as ADME, microsome.
For data set [11], the system named is Mus musculus. Nature of the data set: Protection against TNFalpha-induced spleen damage in C57BL/6J mouse assessed as reduction in macrophages infiltration at 0.3 to 3 mg/kg, ip pretreated for 17 mins followed by TNFalpha injection and subsequent compound treatment once in every 12 hrs measured 24 hrs post TNFalpha injection by hematoxylin and eosin staining based assay. In kind it is functional, organism-based. The method, boiled down:
as §2

The subject of data set [12] is Mus musculus. Nature of the data set: Protection against TNFalpha-induced multiorgan damage in C57BL/6J mouse assessed as serum creatinine level at 0.3 to 3 mg/kg, ip pretreated for 17 mins followed by TNFalpha injection and subsequent compound treatment once in every 12 hrs measured 24 hrs post TNFalpha injection. It counts as functional, organism-based. The method in brief:
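C57BL/6 mice given 4 μg mTNFα (~0.18 mg/kg) IV. Compound 0.3, 1, 3 mg/kg IP 17 min before and then every 12 h; vehicle controls. Blood taken 12 h and 24 h after TNFα. Assays: IL-6 and IL-1β; serum LDH, CK, AST, creatinine, BUN, amylase.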

Data set [13] concerns the target Cytochrome P450 3A4 (Homo sapiens, UniProt P08684). Nature of the data set: Inhibition of CYP3A4 (unknown origin). In kind it is ADME.
Data set [14] is described as follows: Intrinsic clearance in human liver microsomes assessed per mg protein in presence of NADPH by LC-MS/MS analysis. In kind it is ADME, microsome. The conditions noted are these: read-out: CLH.
The test system of data set [15] is Mus musculus. Nature of the data set: Protection against TNFalpha-induced spleen damage in C57BL/6J mouse assessed as reduction in immune cell infiltration at 0.3 to 3 mg/kg, ip pretreated for 17 mins followed by TNFalpha injection and subsequent compound treatment once in every 12 hrs measured 24 hrs post TNFalpha injection by hematoxylin and eosin staining based assay. It counts as functional, organism-based. The method, boiled down:
as §2

The subject of data set [16] is Mus musculus. Nature of the data set: Protection against TNFalpha-induced mortality in C57BL/6J mouse assessed as survival rate at 6 mg/kg, ip administered as single dose 17 mins before TNFalpha injection measured every 30 mins up to 60 hrs post TNFalpha injection (reference value: 50%). It counts as functional.
In data set [17] the target is Receptor-interacting serine/threonine-protein kinase 3 (Homo sapiens) (UniProt Q9Y572). Nature of the data set: Inhibition of full length recombinant human N-terminal GST-tagged RIP3 expressed in baculovirus infected sf9 cells at 10 uM using MBP as substrate preincubated for 15 mins followed by MBP/ATP mixture addition measured after 90 mins by ADP-Glo kinase assay.
Chain of Receptor-interacting serine/threonine-protein kinase 3 (Homo sapiens) (Q9Y572 whole entry, looked up): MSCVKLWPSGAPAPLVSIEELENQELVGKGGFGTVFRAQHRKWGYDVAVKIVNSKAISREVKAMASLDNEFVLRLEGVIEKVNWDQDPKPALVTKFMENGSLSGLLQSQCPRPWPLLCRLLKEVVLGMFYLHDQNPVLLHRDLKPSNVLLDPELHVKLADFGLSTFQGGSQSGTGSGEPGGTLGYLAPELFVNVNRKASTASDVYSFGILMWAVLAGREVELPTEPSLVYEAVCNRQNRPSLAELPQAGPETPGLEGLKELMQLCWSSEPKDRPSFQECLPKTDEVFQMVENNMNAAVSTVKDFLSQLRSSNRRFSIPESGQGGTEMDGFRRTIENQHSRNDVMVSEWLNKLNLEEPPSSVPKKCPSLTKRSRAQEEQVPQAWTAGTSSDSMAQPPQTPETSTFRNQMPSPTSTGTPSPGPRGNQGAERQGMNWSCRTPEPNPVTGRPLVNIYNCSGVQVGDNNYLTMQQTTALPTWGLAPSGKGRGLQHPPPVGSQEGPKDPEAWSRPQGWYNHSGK

Chain of Cytochrome P450 3A4 (P08684 whole entry): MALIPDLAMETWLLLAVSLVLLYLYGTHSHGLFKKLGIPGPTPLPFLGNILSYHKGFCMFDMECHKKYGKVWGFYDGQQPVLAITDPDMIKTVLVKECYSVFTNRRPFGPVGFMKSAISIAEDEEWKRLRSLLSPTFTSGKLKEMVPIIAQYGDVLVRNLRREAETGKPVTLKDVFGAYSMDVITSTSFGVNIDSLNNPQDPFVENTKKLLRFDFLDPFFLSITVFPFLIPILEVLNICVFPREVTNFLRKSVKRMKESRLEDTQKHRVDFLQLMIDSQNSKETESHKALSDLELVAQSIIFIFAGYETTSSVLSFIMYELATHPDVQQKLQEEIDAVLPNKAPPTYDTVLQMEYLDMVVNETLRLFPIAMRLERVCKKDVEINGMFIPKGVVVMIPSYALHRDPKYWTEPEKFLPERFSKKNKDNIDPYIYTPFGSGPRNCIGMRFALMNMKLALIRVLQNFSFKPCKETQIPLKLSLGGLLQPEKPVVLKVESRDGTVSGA
Chain of Cytochrome P450 2D6 (P10635 whole entry): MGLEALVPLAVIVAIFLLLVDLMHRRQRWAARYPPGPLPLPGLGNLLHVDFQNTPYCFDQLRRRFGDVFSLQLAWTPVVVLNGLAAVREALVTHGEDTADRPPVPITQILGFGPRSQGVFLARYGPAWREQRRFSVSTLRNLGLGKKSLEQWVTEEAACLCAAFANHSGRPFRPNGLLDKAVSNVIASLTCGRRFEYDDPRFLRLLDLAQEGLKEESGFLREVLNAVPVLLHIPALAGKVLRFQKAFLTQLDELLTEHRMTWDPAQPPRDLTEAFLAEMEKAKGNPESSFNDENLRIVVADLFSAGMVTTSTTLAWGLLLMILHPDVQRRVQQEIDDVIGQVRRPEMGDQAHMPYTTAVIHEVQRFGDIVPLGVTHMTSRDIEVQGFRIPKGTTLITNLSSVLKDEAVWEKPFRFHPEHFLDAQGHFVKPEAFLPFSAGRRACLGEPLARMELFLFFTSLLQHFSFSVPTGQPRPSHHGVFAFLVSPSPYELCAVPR

As to `CCC(C)(C)C(=O)N(O)Cc1ccccc1`, the bioavailability is 100% in data set [1] and 22% in data set [3]. Moreover, in data set [2], the Drug uptake result is “Active”. For the same compound, the survival at 3 mg/kg in [4] came out at 100%. The half-life came out at 0.592 h in data set [5] and 2.13 h in data set [10]. Moreover, the inhibition result in data set [6] is “Active”. Moreover, the outcome in data set [7], in [11], in [12] and in [15] was Active. Besides, the IC50 in data set [8] was greater than 50 µM; in [9] it was greater than 50 µM; in data set [13] it was greater than 3.5 µM. Moreover, the microsomal CLint in data set [14] came out at 5.4 µL/min/mg. Also, the survival at 6 mg/kg in data set [16] amounted to 100%. Besides, the inhibition result in data set [17] is “inactive”.
